Assay results published in ChEMBL document CHEMBL4819034, “Tricyclic-Carbocyclic RORγt Inverse Agonists-Discovery of BMS-986313” (J Med Chem, 2021).

What was measured:
[1] = Half life in human liver microsomes; assay type: ADME, Microsome
Summary of the method: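 Liver microsome half-life (min) measured in human, mouse, rat, dog and cyno liver microsomes.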

[2] = molecular target: T1, Nuclear receptor ROR-beta (Homo sapiens, UniProt Q92753); experiment: Inverse agonist activity at Gal4-fused RORbeta (unknown origin)
T1 sequence (Q92753 whole entry): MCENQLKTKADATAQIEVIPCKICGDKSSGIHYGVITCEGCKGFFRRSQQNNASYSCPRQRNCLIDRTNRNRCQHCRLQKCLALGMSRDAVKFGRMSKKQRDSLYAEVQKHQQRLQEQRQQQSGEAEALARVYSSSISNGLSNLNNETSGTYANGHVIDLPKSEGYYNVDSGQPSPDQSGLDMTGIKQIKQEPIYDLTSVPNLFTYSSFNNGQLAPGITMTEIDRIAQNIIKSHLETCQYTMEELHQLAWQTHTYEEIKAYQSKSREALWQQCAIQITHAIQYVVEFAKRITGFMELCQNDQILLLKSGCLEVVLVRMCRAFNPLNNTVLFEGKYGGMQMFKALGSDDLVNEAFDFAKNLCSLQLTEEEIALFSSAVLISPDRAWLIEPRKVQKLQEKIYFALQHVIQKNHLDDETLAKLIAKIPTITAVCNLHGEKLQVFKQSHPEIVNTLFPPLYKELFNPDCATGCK

[3] = molecular target: T2, Oxysterols receptor LXR-alpha (Homo sapiens, UniProt Q13133); experiment: Inverse agonist activity at LXRalpha (unknown origin)
T2 sequence (Q13133 whole entry): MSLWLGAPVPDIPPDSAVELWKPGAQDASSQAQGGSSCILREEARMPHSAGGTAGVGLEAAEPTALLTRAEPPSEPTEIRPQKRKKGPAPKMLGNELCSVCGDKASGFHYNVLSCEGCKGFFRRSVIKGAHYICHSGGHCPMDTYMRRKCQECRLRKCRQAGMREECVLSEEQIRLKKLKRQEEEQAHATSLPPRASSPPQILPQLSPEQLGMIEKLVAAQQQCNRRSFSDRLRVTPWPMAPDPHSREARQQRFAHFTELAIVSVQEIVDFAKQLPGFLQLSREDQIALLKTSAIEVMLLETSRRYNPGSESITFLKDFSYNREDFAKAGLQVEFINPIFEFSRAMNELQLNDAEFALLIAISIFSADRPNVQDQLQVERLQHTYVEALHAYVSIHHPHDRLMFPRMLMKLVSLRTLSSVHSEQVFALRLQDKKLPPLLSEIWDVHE

[4] = molecular target: Voltage-gated inwardly rectifying potassium channel KCNH2 (Homo sapiens, UniProt Q12809); experiment: Inhibition of human ERG by patch-clamp assay
Sequence of Voltage-gated inwardly rectifying potassium channel KCNH2 (Q12809 whole entry): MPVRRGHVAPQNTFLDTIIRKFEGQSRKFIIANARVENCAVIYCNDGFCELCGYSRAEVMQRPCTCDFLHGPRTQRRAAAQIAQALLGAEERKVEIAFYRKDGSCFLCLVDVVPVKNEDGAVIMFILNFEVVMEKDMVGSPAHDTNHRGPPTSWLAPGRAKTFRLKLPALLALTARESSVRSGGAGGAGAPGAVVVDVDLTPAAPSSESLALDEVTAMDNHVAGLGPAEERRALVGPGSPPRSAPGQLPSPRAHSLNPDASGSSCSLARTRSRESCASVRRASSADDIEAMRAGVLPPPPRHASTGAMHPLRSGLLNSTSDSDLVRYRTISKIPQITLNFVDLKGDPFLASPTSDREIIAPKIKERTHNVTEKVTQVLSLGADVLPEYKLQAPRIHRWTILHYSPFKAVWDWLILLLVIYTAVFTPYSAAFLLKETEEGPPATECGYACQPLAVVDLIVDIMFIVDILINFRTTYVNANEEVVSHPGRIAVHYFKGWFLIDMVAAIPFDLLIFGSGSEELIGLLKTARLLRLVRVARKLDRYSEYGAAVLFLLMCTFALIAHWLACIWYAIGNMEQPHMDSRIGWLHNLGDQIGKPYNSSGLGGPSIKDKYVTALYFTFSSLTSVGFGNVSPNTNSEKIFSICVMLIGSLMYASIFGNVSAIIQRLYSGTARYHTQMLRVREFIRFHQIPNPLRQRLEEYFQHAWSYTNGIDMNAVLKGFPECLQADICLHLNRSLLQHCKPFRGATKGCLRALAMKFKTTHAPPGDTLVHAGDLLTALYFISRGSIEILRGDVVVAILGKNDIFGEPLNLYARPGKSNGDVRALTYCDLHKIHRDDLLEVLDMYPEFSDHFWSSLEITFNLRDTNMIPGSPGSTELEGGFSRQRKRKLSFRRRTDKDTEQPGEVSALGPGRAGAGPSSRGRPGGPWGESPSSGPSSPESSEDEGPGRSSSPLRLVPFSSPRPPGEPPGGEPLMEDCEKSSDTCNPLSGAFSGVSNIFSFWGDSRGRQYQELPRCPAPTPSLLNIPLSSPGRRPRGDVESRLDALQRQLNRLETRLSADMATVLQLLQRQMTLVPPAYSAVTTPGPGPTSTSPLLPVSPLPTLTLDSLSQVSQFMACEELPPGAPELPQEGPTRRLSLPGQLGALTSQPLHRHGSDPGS

[5] = Protein binding in human assessed as unbound fraction; assay type: ADME
[6] = molecular target: T3, Cytochrome P450 1A2 (Homo sapiens, UniProt P05177); experiment: Inhibition of CYP1A2 (unknown origin); assay type: ADME
T3 sequence (P05177 whole entry): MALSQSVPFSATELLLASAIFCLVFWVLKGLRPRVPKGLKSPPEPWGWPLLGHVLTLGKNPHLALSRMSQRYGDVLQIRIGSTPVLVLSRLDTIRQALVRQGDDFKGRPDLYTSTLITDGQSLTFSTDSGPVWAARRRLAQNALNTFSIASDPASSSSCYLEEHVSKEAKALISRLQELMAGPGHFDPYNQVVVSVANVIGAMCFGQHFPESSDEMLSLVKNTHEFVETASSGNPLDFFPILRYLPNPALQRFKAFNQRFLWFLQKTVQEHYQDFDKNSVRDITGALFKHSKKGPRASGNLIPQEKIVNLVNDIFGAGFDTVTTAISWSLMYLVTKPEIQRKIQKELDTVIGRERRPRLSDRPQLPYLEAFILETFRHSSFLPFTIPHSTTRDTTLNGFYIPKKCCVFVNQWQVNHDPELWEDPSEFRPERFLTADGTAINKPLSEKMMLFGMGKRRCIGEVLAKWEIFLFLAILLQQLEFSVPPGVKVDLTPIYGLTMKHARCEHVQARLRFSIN

[7] = molecular target: Cytochrome P450 2C19 (Homo sapiens, UniProt P33261); experiment: Inhibition of CYP2C19 (unknown origin); assay type: ADME
Sequence of Cytochrome P450 2C19 (P33261 whole entry): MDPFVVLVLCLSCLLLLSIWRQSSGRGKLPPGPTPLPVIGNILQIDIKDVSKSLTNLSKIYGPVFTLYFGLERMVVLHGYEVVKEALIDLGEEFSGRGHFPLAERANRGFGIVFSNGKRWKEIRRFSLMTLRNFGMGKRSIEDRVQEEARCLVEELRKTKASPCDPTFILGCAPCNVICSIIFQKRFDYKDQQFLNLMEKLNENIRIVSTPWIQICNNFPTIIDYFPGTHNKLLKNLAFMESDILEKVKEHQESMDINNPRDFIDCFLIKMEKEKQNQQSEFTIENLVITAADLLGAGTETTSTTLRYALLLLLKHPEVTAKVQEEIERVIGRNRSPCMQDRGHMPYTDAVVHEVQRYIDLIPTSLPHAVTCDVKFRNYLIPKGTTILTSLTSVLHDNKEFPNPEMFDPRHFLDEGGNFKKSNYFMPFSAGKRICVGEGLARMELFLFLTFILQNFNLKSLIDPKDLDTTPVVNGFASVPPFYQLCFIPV

[8] = Cmax in mouse at 4 mg/kg, po; assay type: ADME, organism-based; set-up: route oral, dose 4 mg/kg; details: in vivo
Summary of the method: (§1)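 Single-dose PK, IV and PO. Doses: mouse and rat 2 mg/kg IV / 4 mg/kg PO; dog and cyno 1 mg/kg IV, with 1 or 2 mg/kg PO.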

[9] = Oral bioavailability in mouse at 4 mg/kg; assay type: ADME, organism-based; details: in vivo; summary of the method: as §1
[10] = Clearance in rat at 2 mg/kg, iv; assay type: ADME, organism-based; details: in vivo; summary of the method: as §1
[11] = Cmax in rat at 4 mg/kg, po; assay type: ADME, organism-based; set-up: route oral, dose 4 mg/kg; details: in vivo; summary of the method: as §1
[12] = Volume of distribution at steady state in dog at 1 mg/kg, iv; assay type: ADME, organism-based, Canis lupus familiaris; details: in vivo, read-out: Vdss
Summary of the method: (§2)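 Single intravenous dose: mouse and rat 2 mg/kg, dog and cynomolgus 1 mg/kg. Steady-state volume of distribution was derived from the IV arm. Values are means from three or more animals.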

[13] = Cmax in dog at 2 mg/kg, po; assay type: ADME, organism-based, Canis lupus familiaris; set-up: route oral, dose 2 mg/kg; details: in vivo; summary of the method: as §1
[14] = Oral bioavailability in dog at 2 mg/kg; assay type: ADME, organism-based, Canis lupus familiaris; details: in vivo; summary of the method: as §1
[15] = Volume of distribution at steady state in cynomolgus monkey at 1 mg/kg, iv; assay type: ADME, organism-based, Macaca fascicularis; details: in vivo, read-out: Vdss; summary of the method: as §2
[16] = Oral bioavailability in cynomolgus monkey at 2 mg/kg; assay type: ADME, organism-based, Macaca fascicularis; details: in vivo; summary of the method: as §1
[17] = system: Mus musculus; experiment: Protection against imiquimod-induced C57BL/6 mouse model of psoriasis assessed as inhibition of skin thickening at 20 mg/kg, po BID for 7 days and measured every day for 8 days relative to control; assay type: functional; details: C57BL/6, po, 168 h, time 7 day
[18] = system: Mus musculus; experiment: Protection against imiquimod-induced C57BL/6 mouse model of psoriasis assessed as reduction in IL-17A mRNA levels at 20 mg/kg, po BID for 7 days by RT-PCR analysis relative to control; assay type: functional; set-up: scale not given: the % may be the effect or the level left; details: time 7 day
[19] = system: Mus musculus; experiment: Protection against imiquimod-induced C57BL/6 mouse model of psoriasis assessed as reduction in IL-17F mRNA levels at 5 mg/kg, po BID for 7 days by RT-PCR analysis relative to control; assay type: functional; set-up: scale not given: the % may be the effect or the level left; details: time 7 day
[20] = system: Mus musculus; experiment: Protection against recombinant human IL23-induced acanthosis C57BL/6 mouse model assessed as reduction in IL-17A mRNA levels at 3 mg/kg, po BID BID for 10 days by qRT-PCR analysis relative to control; assay type: functional; set-up: scale not given: the % may be the effect or the level left; details: time 10 day
Summary of the method: (§3)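 In the IL-23 ear-injection model in C57BL/6 mice with BID oral dosing, ear tissue was collected from all animals at study end on day 10. IL-17A and IL-17F mRNA expression was quantified by qPCR and compared with the placebo arm.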

[21] = system: Mus musculus; experiment: Protection against recombinant human IL23-induced acanthosis C57BL/6 mouse model assessed as reduction in IL-17A mRNA levels at 15 mg/kg, po BID BID for 10 days by qRT-PCR analysis relative to control; assay type: functional; set-up: scale not given: the % may be the effect or the level left; details: time 10 day; summary of the method: as §3
[22] = system: Mus musculus; experiment: Protection against recombinant human IL23-induced acanthosis C57BL/6 mouse model assessed as reduction in IL-17F mRNA levels at 3 mg/kg, po BID BID for 10 days by qRT-PCR analysis relative to control; assay type: functional; set-up: scale not given: the % may be the effect or the level left; details: time 10 day; summary of the method: as §3
[23] = system: Mus musculus; experiment: Protection against recombinant human IL23-induced acanthosis C57BL/6 mouse model assessed as reduction in IL-17F mRNA levels at 15 mg/kg, po BID BID for 10 days by qRT-PCR analysis relative to control; assay type: functional; set-up: scale not given: the % may be the effect or the level left; details: time 10 day; summary of the method: as §3

half-life [1]: 2 h
EC50 [2]: > 10 µM
EC50 [3]: > 5 µM
fraction unbound [5]: 0.005
IC50 [6]: 20 µM
IC50 [7]: 19 µM
Cmax [8]: 2200 nM
bioavailability [9]: 100%
clearance [10]: 4.2 mL/min/kg
Cmax [11]: 1000 nM
Vd [12]: 3.2 L/kg
Cmax [13]: 1300 nM
bioavailability [14]: 83%
Vd [15]: 2.7 L/kg
bioavailability [16]: 75%
SMILES: CC(C)(O)C(=O)N[C@@H]1CC[C@@]2(S(=O)(=O)c3ccc(F)cc3)c3ccc(C(F)(C(F)(F)F)C(F)(F)F)cc3CC[C@@H]12
IC50 [4]: 19 µM
inhibition in vivo at 20 mg/kg [17]: 57.7%
Activity [18]: 91.5%
Activity [19]: 79.2%
Activity [20]: 2.7%
Activity [21]: 71.6%
Activity [22]: 13.7%
Activity [23]: 79.6%
